{
  "source": "ChEMBL document CHEMBL2177069",
  "about": "“Novel peptidomimetic compounds containing redox active chalcogens and quinones as potential anticancer agents” (Eur J Med Chem, 2012)",
  "key": {"MCF7 [1]": {"test_system": "MCF7", "assay": "Induction of Cell cycle arrest in human MCF7 cells assessed as G2/M phase cells at IC50 concentration after 24 hrs by PI-staining based flow cytometric analysis (reference value: 13%)", "type": "functional", "summary_of_the_method": "(§1)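 MCF-7 cells (10^6) were treated for 24 h, with methanol as the vehicle control. Cells were fixed in cold 70% methanol at 4 °C for one day, washed with PBS, and permeabilized with 0.1% saponin in PBS. They were stained with propidium iodide plus RNase for 30 min. DNA content was read by flow cytometry, giving percentages of cells per cell-cycle phase.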"}, "MCF7 [2]": {"test_system": "MCF7", "assay": "Induction of Cell cycle arrest in human MCF7 cells assessed as S phase cells at IC50 concentration after 24 hrs by PI-staining based flow cytometric analysis (reference value: 19%)", "type": "functional", "summary_of_the_method": "as §1"}, "MCF7 [3]": {"test_system": "MCF7", "assay": "Induction of Cell cycle arrest in human MCF7 cells assessed as G0/1 phase cells at IC50 concentration after 24 hrs by PI-staining based flow cytometric analysis (reference value: 68%)", "type": "functional", "summary_of_the_method": "as §1"}, "MCF7 [4]": {"test_system": "MCF7", "assay": "Induction of oxidative stress in human MCF7 cells assessed as decrease in GSH level at 5 uM after 1 hr by DTNB assay relative to control", "type": "functional", "design": "scale not given: the % may be the effect or the level left", "summary_of_the_method": "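MCF-7 cells (10^6) were treated for 1 h at 37 °C, trypsinized, and washed twice with cold PBS. GSH was extracted with chilled 5% metaphosphoric acid at 4 °C for 2 h, then the lysate was centrifuged. Supernatant was mixed with 0.2 M sodium phosphate pH 8.0 and 0.04 mM DTNB for 10 min at room temperature. Absorbance was read at 412 nm against a reagent blank, and GSH was quantified from a standard curve.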"}, "K562": {"test_system": "K562", "assay": "Cytotoxicity against human K562 cells", "type": "functional"}, "HUVEC [5]": {"test_system": "HUVEC", "assay": "Induction of oxidative stress in human HUVEC cells assessed as increase in superoxide free radical production after 1 hr by DHE-based by fluorescence spectrophotometric analysis", "type": "cell-based", "summary_of_the_method": "(§2)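 Cells were seeded at 10^5 per well and given graded compound concentrations for 1 h. They were then loaded with DHE or DCF probe for 30 min in the dark. Fluorescence was read immediately: DHE ex 540/em 600 nm; DCF ex 485/em 528 nm. Results were expressed as arbitrary units per 10^5 cells.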"}, "HUVEC [6]": {"test_system": "HUVEC", "assay": "Induction of oxidative stress in human HUVEC cells assessed as increase in hydrogen peroxide free radical production after 1 hr by DCF-based fluorescence spectrophotometric analysis", "type": "cell-based", "summary_of_the_method": "as §2"}, "A-431 [7]": {"test_system": "A-431", "assay": "Induction of oxidative stress in human A431 cells assessed as increase in superoxide free radical production after 1 hr by DHE-based by fluorescence spectrophotometric analysis", "type": "functional, cell-based", "summary_of_the_method": "as §2"}, "A-431 [8]": {"test_system": "A-431", "assay": "Induction of oxidative stress in human A431 cells assessed as increase in hydrogen peroxide free radical production after 1 hr by DCF-based fluorescence spectrophotometric analysis", "type": "functional, cell-based", "summary_of_the_method": "as §2"}},
  "note": "Activity calls are given as the source filed them. The rule behind the calls is not given here.",
  "data": [
    {"molecule": "CC1=C([Se]CC(OC(=O)[C@@H](CO)NC(=O)OC(C)(C)C)C(=O)NC(C)(C)C)C(=O)c2ccccc2C1=O", "note": "(stereo partly drawn)", "values": [
      {"measurement": "Activity", "setting": "MCF7 [1]", "value": 12, "unit": "%"},
      {"measurement": "Activity", "setting": "MCF7 [2]", "value": 7.7, "unit": "%"},
      {"measurement": "Activity", "setting": "MCF7 [3]", "value": 80, "unit": "%"},
      {"measurement": "Activity", "setting": "MCF7 [4]", "value": 59, "unit": "%"},
      {"measurement": "GI50", "setting": "K562", "value": 1350, "unit": "nM"},
      {"measurement": "LC50", "setting": "K562", "value": "> 100", "unit": "µM"}
    ]},
    {"molecule": "CC1=C(SCCC(=O)OC(C[Se]C2=C(C)C(=O)c3ccccc3C2=O)C(=O)NCCCCCC(=O)OCc2ccccc2)C(=O)c2ccccc2C1=O", "note": "(stereo not drawn)", "values": [
      {"measurement": "Activity", "setting": "HUVEC [5]", "value": "Non-toxic"},
      {"measurement": "Activity", "setting": "HUVEC [6]", "value": "Non-toxic"},
      {"measurement": "Activity", "setting": "A-431 [7]", "value": "Active"},
      {"measurement": "Activity", "setting": "A-431 [8]", "value": "Active"},
      {"measurement": "GI50", "setting": "K562", "value": 3020, "unit": "nM"},
      {"measurement": "LC50", "setting": "K562", "value": "> 100", "unit": "µM"},
      {"measurement": "TGI", "setting": "K562; read-out: pTGI", "value": "> 100", "unit": "µM"}
    ]}
  ]
}
